Experimental data as given in ChEMBL document CHEMBL4376812 (J Med Chem, 2019).
In brackets after ≈: the same amount, converted by molar mass.

What was measured:
[1] = Metabolic stability in mouse liver microsomes assessed as compound remaining incubated for 10 mins; type: ADME, Microsome; details: read-out: Stability
Method in brief: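 Mouse liver microsomal stability, reported as percent of parent remaining after a 10 min incubation. Values are means of at least three experiments unless otherwise noted.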

[2] = Metabolic stability in rat liver microsomes assessed as half life; type: ADME, Microsome
Method in brief: (§1)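 Liver microsomes from human, rat, mouse, dog, cynomolgus monkey and rabbit were incubated with compound. Stability is reported as half-life (T1/2, min). Values are means of at least three separate experiments.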

[3] = Metabolic stability in cynomolgus monkey liver microsomes assessed as half life; type: ADME, Macaca fascicularis, Microsome; method in brief: as §1
[4] = Metabolic stability in rabbit liver microsomes assessed as half life; type: ADME, Oryctolagus cuniculus, Microsome; method in brief: as §1
[5] = Permeability coefficient, Kp across basolateral to apical side in human Caco2 cells; type: ADME, cell-based; details: Caco-2, read-out: permeability
Method in brief: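 Caco-2 monolayer permeability measured in both directions, apical-to-basal and basal-to-apical, reported as Pc in nm/s. An efflux ratio was calculated from the two directions.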

Cytochrome P450 1A2 = target: T1, Cytochrome P450 1A2 (Homo sapiens, UniProt P05177); experiment: Inhibition of CYP1A2 (unknown origin); type: ADME
T1 sequence (P05177 whole entry): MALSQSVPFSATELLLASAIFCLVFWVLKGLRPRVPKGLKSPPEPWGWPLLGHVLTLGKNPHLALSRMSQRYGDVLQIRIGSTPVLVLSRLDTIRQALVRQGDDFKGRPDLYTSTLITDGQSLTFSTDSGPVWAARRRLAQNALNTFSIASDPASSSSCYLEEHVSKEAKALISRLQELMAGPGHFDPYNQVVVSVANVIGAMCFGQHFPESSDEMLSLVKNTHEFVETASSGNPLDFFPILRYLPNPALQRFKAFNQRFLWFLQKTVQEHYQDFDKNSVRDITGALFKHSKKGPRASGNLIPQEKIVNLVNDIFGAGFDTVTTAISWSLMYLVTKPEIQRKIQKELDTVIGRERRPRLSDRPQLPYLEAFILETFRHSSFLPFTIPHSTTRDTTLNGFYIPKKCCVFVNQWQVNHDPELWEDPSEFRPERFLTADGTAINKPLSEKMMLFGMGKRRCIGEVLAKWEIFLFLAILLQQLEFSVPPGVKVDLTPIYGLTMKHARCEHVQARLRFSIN
Method in brief: (§2)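 Inhibition of CYP1A2, 2C9, 2C19, 2D6 and 3A4, read out as IC50. The highest concentration tested was 40 μM.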

Cytochrome P450 2C9 = Cytochrome P450 2C9 (Homo sapiens, UniProt P11712); experiment: Inhibition of CYP2C9 (unknown origin); type: ADME; method in brief: as §2
Cytochrome P450 2C9, sequence (P11712 whole entry): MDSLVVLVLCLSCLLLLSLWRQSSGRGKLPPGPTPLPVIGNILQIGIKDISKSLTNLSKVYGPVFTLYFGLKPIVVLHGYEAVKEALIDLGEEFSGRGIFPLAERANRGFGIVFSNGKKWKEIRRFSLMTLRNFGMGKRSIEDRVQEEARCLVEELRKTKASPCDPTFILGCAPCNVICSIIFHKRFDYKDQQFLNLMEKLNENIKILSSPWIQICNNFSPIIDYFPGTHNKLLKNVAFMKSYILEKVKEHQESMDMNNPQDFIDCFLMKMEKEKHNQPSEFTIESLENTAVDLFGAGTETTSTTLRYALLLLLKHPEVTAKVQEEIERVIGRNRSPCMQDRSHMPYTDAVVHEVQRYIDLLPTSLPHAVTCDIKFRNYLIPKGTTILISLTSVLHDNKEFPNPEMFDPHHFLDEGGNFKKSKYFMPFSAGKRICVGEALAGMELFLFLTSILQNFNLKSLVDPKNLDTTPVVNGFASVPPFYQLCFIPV

Cytochrome P450 3A4 = Cytochrome P450 3A4 (Homo sapiens, UniProt P08684); experiment: Induction of CYP3A4 (unknown origin) by PXR-transactivation assay; type: ADME
Cytochrome P450 3A4, sequence (P08684 whole entry): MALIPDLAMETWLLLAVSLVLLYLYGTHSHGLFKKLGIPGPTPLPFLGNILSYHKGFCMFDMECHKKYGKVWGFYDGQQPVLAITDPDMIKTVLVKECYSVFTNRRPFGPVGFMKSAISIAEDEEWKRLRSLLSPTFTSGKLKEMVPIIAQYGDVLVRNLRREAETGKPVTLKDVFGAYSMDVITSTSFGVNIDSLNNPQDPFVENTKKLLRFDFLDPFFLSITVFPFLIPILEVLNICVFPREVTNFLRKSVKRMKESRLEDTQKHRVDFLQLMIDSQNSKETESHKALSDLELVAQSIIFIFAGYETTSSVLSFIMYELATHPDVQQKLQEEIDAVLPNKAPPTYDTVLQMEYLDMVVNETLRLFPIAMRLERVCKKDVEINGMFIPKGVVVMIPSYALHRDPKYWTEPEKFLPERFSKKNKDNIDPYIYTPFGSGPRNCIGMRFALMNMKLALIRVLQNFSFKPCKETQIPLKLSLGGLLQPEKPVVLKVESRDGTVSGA
Method in brief: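 CYP3A4 induction measured by PXR transactivation, read out as EC50. The highest concentration tested was 40 μM.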

hERG (KCNH2) = hERG (KCNH2) (Homo sapiens, UniProt Q12809); experiment: Inhibition of human ERG at 10 uM by patch-clamp assay relative to control
hERG (KCNH2), sequence (Q12809 whole entry): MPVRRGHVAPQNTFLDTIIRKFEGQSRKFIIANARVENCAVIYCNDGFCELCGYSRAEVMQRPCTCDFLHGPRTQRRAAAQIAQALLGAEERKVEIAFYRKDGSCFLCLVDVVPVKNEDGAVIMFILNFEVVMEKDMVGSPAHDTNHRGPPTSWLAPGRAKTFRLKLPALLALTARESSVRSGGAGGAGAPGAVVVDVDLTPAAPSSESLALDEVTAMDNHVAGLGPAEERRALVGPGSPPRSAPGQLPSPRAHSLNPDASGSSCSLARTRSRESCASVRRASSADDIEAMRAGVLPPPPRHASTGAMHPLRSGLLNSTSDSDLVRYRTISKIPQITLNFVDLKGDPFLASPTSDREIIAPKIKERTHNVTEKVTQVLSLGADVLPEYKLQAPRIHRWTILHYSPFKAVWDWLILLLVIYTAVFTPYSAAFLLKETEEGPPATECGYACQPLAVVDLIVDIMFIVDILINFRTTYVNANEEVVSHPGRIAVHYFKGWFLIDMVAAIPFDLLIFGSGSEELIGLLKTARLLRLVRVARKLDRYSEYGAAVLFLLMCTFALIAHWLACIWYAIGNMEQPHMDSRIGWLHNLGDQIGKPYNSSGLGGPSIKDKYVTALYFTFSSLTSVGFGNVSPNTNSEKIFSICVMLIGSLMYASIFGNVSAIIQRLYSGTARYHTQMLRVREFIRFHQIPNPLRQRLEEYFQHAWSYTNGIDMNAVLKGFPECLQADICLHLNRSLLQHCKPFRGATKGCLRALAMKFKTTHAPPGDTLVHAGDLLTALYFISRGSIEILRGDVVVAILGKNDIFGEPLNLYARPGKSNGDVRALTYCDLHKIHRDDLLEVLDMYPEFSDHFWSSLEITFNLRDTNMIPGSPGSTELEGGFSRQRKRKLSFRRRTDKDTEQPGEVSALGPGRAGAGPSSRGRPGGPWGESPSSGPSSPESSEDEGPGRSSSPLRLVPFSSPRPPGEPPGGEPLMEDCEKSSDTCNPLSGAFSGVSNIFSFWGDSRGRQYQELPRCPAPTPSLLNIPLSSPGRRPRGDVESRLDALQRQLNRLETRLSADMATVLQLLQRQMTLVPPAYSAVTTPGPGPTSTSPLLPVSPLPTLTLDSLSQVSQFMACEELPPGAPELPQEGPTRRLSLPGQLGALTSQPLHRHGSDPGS
Method in brief: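 hERG potassium channel patch clamp assay, read as percent inhibition at 10 μM (n = 7).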

[6] = Protein binding in human assessed as unbound fraction; type: ADME
[7] = Protein binding in cynomolgus monkey assessed as unbound fraction; type: ADME, Macaca fascicularis
[8] = Aqueous solubility of crystalline free base form of compound at pH 7.4; type: physicochemical; details: aqueous medium
Method in brief: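 Aqueous solubility of the crystalline free base, measured at pH 7.4 and reported in μg/mL.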

[9] = Clearance in C57BL/6 mouse at 1 mg/kg, iv; type: ADME, organism-based; details: in vivo
Method in brief: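 Mouse iv PK: 1 mg/kg given in 80% PEG 400/20% water. Clearance (mL min⁻¹ kg⁻¹) and MRT (h) were derived.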

[10] = Volume of distribution at steady state in C57BL/6 mouse at 1 mg/kg, iv; type: ADME, organism-based; details: in vivo, read-out: Vdss
Method in brief: (§3)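 Single intravenous dose in 80% PEG 400/20% water. V_ss was taken from the iv plasma PK profile.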

[11] = Half life in C57BL/6 mouse at 1 mg/kg, iv; type: ADME, organism-based; details: in vivo
Method in brief: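 Mouse iv PK: 1 mg/kg in 80% PEG 400/20% water. Terminal half-life reported in hours.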

[12] = Cmax in C57BL/6 mouse at 10 mg/kg, po; type: ADME, organism-based; design: dose 10 mg/kg, route oral; details: in vivo
Method in brief: (§4)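 Oral PK: single dose of 10 mg/kg as a solution in ethanol/TPGS/PEG 300 (5:5:90) given to mouse, dog and monkey. Cmax (μM), AUC (μM × h) and bioavailability F (%) were derived, with F taken against the iv arm.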

[13] = Oral bioavailability in C57BL/6 mouse at 10 mg/kg; type: ADME, organism-based; details: in vivo; method in brief: as §4
[14] = Clearance in dog at 2 mg/kg, iv; type: ADME, organism-based, Canis lupus familiaris; details: in vivo
Method in brief: (§5)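 Dog and monkey iv PK: 2 mg/kg given by iv administration. Clearance (mL min⁻¹ kg⁻¹), Vss, T1/2 (h) and MRT (h) were derived.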

[15] = Volume of distribution at steady state in dog at 2 mg/kg, iv; type: ADME, organism-based, Canis lupus familiaris; details: in vivo, read-out: Vdss; method in brief: as §3
[16] = MRT in dog at 2 mg/kg, iv; type: ADME, organism-based, Canis lupus familiaris; details: in vivo; method in brief: as §5
[17] = Cmax in dog at 10 mg/kg, po; type: ADME, organism-based, Canis lupus familiaris; design: dose 10 mg/kg, route oral; details: in vivo; method in brief: as §4
[18] = Oral bioavailability in dog at 10 mg/kg; type: ADME, organism-based, Canis lupus familiaris; details: in vivo; method in brief: as §4
[19] = Volume of distribution at steady state in cynomolgus monkey at 2 mg/kg, iv; type: ADME, organism-based, Macaca fascicularis; details: in vivo, read-out: Vdss; method in brief: as §3
[20] = Half life in cynomolgus monkey at 2 mg/kg, iv; type: ADME, organism-based, Macaca fascicularis; details: in vivo; method in brief: as §5
[21] = MRT in cynomolgus monkey at 2 mg/kg, iv; type: ADME, organism-based, Macaca fascicularis; details: in vivo; method in brief: as §5
[22] = Cmax in cynomolgus monkey at 10 mg/kg, po; type: ADME, organism-based, Macaca fascicularis; design: dose 10 mg/kg, route oral; details: in vivo; method in brief: as §4
[23] = Oral bioavailability in cynomolgus monkey at 10 mg/kg; type: ADME, organism-based, Macaca fascicularis; details: in vivo; method in brief: as §4
Mus musculus [24] = experiment: Antiinflammatory activity in CD40-induced colitis model of SCID mouse assessed as inhibition of IL-2 driven body weight loss at 50 mg/kg, po administered twice daily relative to control; type: functional; details: in the assay text read “IL-12 driven” for “IL-2 driven”
Method in brief: (§6)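 Colitis induced by anti-CD40 in SCID mice. Compound was given orally at 50 mg/kg twice daily. Read-outs were peak weight loss (IL-12 driven) and histological scores.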

[25] = Time during which drug concentration exceed invitro IC50 for TYK2 in mouse whole blood assessed as decrease in IFNalpha-induced STAT1 phosphorylation in C57BL/6 mouse at 30 mg/kg, po via gavage bid for 9 days with first dose given prior to first IL23 challenge and twice a day thereafter; type: ADME, organism-based; details: in vivo, 216 h
Method in brief: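 Drug levels were measured in the animals of the IL-23 acanthosis study, dosed orally twice daily. The duration was the time, in hours, that levels stayed at or above the in vitro mouse whole blood IC50 for IFNα-induced pSTAT1.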

Mus musculus [26] = experiment: Antiinflammatory activity in CD40-induced colitis model of SCID mouse assessed as inhibition of histological scores in intestine at 50 mg/kg, po administered twice daily relative to control; type: functional; method in brief: as §6
[27] = Drug metabolism in C57BL/6 mouse assessed as N-dealkylation of compound by measuring primary amide metabolite formation in mouse plasma by deuterium kinetic isotope effect; type: ADME
Method in brief: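 Circulating primary amide metabolite, formed by N-dealkylation of the deuteromethyl amide, was measured in the mouse, dog and monkey PK studies (10 mg/kg po; iv arms). The lower limit of detection was about 2 nM.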

[2H]C([2H])([2H])NC(=O)c1nnc(NC(=O)C2CC2)cc1Nc1cccc(-c2ncn(C)n2)c1OC [DEUCRAVACITINIB]
remaining at 10 min [1]: 89% | half-life [2]: > 2 h | half-life [3]: > 2 h | half-life [4]: > 2 h | Papp B→A [5]: 74 ×10⁻⁶ cm/s | IC50 (Cytochrome P450 1A2): > 40 µM | IC50 (Cytochrome P450 2C9): > 40 µM | EC50 (Cytochrome P450 3A4): > 40 µM | inhibition at 10 µM (hERG (KCNH2)): 26% | fraction unbound [6]: 0.13 | fraction unbound [7]: 0.12 | solubility [8]: 5.2 µg/mL (≈ 12.2 µM) | clearance [9]: 13.2 mL/min/kg | Vd [10]: 2.9 L/kg | half-life [11]: 4.2 h | Cmax [12]: 7.5 µM | bioavailability [13]: 122% | clearance [14]: 6.8 mL/min/kg | Vd [15]: 2.3 L/kg | MRT [16]: 5.5 h | Cmax [17]: 6.9 µM | bioavailability [18]: 128% | Vd [19]: 2 L/kg | half-life [20]: 5.3 h | MRT [21]: 7 h | Cmax [22]: 5.9 µM | bioavailability [23]: 87% | inhibition in vivo at 50 mg/kg (Mus musculus [24]): 99% | T>IC50 [25]: 24 h | inhibition in vivo at 50 mg/kg (Mus musculus [26]): 70% | Drug metabolism [27]: < 2 nM
